# According to PMC3157043 (Nuclear medicine and biology, 2011):
# Tests used:
# A2A = conditions: cited from earlier work
# [1] = normal rats; cited from earlier work
# adenosine A2A = adenosine A2A (Rattus norvegicus, UniProt P30543); test: In vitro autoradiography of rat brain slices; format: binding; conditions: 90 min incubation, 2.3 MBq tracer, phosphor imaging
# [2] = In vitro metabolism in cryopreserved rat hepatocytes; format: in vitro ADME; conditions: rat hepatocyte incubation
# A2A receptor [3] = target: T1, A2A receptor (Rattus norvegicus, UniProt P30543); test: PET kinetic experiment in normal rats; format: in vivo
# Outline: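 Unlesioned male SD rats, age-matched to 13–14-week lesioned rats, were imaged on an Inveon microPET under isoflurane (2–3% v/v in O2). Each received […]/rat radiotracer i.v. in saline, followed by a 30 min list-mode emission scan. Caudate-putamen ROI mean pixel values were converted to counts/g/min (1 g/mL density) and divided by injected dose to give %ID/g, reported as mean ± SEM.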
# A2A receptor [4] = target: T1, A2A receptor; test: PET kinetic experiment in unilaterally 6-OHDA-lesioned rats; format: in vivo
# A2A receptor [5] = target: T1, A2A receptor; test: Ex vivo brain autoradiography / in vivo blocking; conditions: 30 min after i.v. injection of 12.9 MBq, 50 µm slices
# [6] = In vivo biodistribution in normal rats; parameters: species or system rat
# Outline: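 Non-lesioned male SD rats received ~11.1 MBq (300 µCi)/rat radiotracer i.v. in saline. They were killed by CO2 asphyxiation at 30 (n = 4), 60 (n = 4) or 120 min (n = 6). Brain, blood and other tissues were wet-weighed and gamma-counted, and uptake was expressed as %ID/g. Data are mean ± SEM, with means compared by 1-way ANOVA.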
# T1 sequence (P30543 whole entry): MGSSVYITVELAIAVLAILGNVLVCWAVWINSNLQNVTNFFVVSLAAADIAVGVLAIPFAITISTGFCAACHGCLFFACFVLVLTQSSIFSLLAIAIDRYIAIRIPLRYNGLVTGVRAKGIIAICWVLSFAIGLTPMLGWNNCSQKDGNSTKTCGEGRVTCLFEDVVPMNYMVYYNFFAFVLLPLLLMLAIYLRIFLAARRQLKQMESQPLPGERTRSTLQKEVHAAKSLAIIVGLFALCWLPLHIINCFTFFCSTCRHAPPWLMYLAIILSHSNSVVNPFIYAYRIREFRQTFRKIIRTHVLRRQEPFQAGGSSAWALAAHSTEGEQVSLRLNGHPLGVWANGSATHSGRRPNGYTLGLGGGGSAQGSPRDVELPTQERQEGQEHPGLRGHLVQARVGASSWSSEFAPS
# Sequence of adenosine A2A (P30543 whole entry): as above
smiles,measurement,setting,value
"Nc1nc2c(cnn2CCCc2ccc(OCCF)cc2)c2nc(-c3ccco3)nn12 [MRS5425, 7-(3-(4-(2-fluoroethoxy)phenyl)propyl)-2-(furan-2-yl)-7H-pyrazolo[4,3-e][1,2,4]triazolo[1,5-c]pyrimidin-5-amine]",selectivity over A1 and A3,A2A; A2A versus A1 and A3,1000 fold
same,Ki,A2A; read-out: Ki for A2A,12.4 nM
[11CH3]Oc1ccc(CCCn2ncc3c2nc(N)n2nc(-c4ccco4)nc32)cc1 [[^11C]-SCH442416],time of maximum radioactivity accumulation in striatum,[1],5 min
same,time to reach 50% of peak striatal %ID/g,[1],≤ 25 min
same,time to reach lowest striatal %ID/g,[1],≤ 60 min
"Nc1nc2c(cnn2CCCc2ccc(OCC[18F])cc2)c2nc(-c3ccco3)nn12 [[^18F]-MRS5425, 7-(3-(4-(2-[^18F]fluoroethoxy)phenyl)propyl)-2-(furan-2-yl)-7H-pyrazolo[4,3-e][1,2,4]triazolo[1,5-c]pyrimidin-5-amine]",radioactivity binding on coronal brain slices,adenosine A2A,radioactivity binding (dark area in Fig 1 b) in the caudate-putamen (striatum) nucleus bilaterally
same,defluorination,[2],evidence for defluorination
same,metabolite observed,"[2]; HPLC-MS, m/z +16, believed N-oxidation",a major fluorine-containing metabolite
same,bone uptake in imaging studies,"A2A receptor [3]; PET imaging in rats, marker of defluorination",not observed
same,plateau of striatal %ID/g held until,A2A receptor [3]; normal rats,3.5 min
same,striatal uptake versus cortical and other regions,"A2A receptor [3]; normal rats, PET images",significantly higher uptake
same,time of decline to 75% of peak %ID/g,"A2A receptor [3]; normal rats, striatum TAC",about 6 min
same,time of maximum striatal ROI-derived %ID/g,"A2A receptor [3]; normal rats, striatum TAC",90 s
same,plateau maintained after maximum,"A2A receptor [3]; normal rats, striatum TAC, additional time after 90 sec",2 min
same,%ID/g values compared with [11C]-SCH442416 in monkeys,A2A receptor [3]; rat striatum versus 0.035 %ID/mL in monkeys,~ 20 fold
same,plateau of striatal %ID/g held until,A2A receptor [4]; 6-OHDA rats,4.5 min
same,plateau maintained after peak,"A2A receptor [4]; 6-OHDA-lesioned rats, saline",about 3 min
same,time of peak baseline striatal %ID/g,"A2A receptor [4]; 6-OHDA-lesioned rats, saline, both lesioned and intact sides",90 s
same,%ID/g in lesioned side compared to intact side,"A2A receptor [4]; saline baseline, after plateau to 30 min, p < 0.05",significantly higher
same,ex vivo radioactivity binding in brain slices,A2A receptor [5],radioactivity binding in the striatal region bilaterally
same,primary accumulation (tissues),"[6]; 30, 60, 120 min biodistribution",intestine and urine
same,uptake in striatum,"[6]; 30 min after i.v. injection, n = 4, mean ± SEM",0.25 ± 0.09 %ID/g
same,uptake in striatum,"[6]; 60 min after i.v. injection, n = 4, mean ± SEM",0.35 ± 0.10 %ID/g
same,uptake in striatum,"[6]; 120 min after i.v. injection, n = 6, mean ± SEM",0.13 ± 0.03 %ID/g
same,uptake in striatum compared to blood,[6]; at 30 and 60 min,~ 2 fold
